# According to ChEMBL document CHEMBL2401648, “3-Aryl-3-arylmethoxyazetidines. A new class of high affinity ligands for monoamine transporters” (Bioorg Med Chem Lett, 2013):
# Columns and labels:
# Assay type in all cases: tissue-based
# [1] = molecular target: Sodium-dependent serotonin transporter (Rattus norvegicus, UniProt P31652); assay: Displacement of [3H]Citalopram from SERT in Sprague-Dawley rat brain homogenate after 60 mins by scintillation counting analysis
# Outline: (§1)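 Competitive binding in rat brain tissue: [3H]citalopram displaced from SERT, [3H]WIN 35,428 displaced from DAT. Ki values are the mean ± SEM of three experiments run in triplicate. Compounds tested mainly as hydrochloride salts, some as oxalate salts.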
# [2] = molecular target: Sodium-dependent dopamine transporter (Rattus norvegicus, UniProt P23977); assay: Displacement of [3H]WIN 35,428 from DAT in Sprague-Dawley rat brain homogenate preincubated for 5 mins prior to radioligand addition measured after 1 hr by scintillation counting analysis; outline: as §1
# Chain of Sodium-dependent dopamine transporter (P23977 whole entry): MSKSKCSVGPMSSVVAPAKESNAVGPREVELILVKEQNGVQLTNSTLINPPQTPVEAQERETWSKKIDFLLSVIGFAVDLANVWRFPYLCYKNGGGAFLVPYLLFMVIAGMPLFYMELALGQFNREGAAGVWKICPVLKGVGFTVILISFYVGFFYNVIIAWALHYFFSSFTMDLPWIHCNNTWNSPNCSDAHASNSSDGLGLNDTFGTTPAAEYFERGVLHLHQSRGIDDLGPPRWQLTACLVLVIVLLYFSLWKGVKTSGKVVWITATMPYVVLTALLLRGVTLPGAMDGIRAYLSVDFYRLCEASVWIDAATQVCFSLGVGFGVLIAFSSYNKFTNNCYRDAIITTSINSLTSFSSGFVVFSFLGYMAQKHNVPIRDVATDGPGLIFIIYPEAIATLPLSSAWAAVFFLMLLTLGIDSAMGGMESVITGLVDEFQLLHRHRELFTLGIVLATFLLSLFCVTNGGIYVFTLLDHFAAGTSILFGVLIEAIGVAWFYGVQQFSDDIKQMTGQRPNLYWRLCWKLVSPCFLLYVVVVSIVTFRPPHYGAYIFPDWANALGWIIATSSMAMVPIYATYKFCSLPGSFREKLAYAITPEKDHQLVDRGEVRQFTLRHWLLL
# Rattus norvegicus = species: Rattus norvegicus; assay: Selectivity ratio of Ki for DAT in Sprague-Dawley rat brain homogenate to Ki for SERT in Sprague-Dawley rat brain homogenate
# Outline: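 Ratio of DAT Ki to SERT Ki. DAT Ki came from [3H]WIN 35,428 displacement and SERT Ki from [3H]citalopram displacement, both in rat brain tissue. Each Ki is the mean ± SEM of three experiments run in triplicate.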
# Chain of Sodium-dependent serotonin transporter (P31652 whole entry): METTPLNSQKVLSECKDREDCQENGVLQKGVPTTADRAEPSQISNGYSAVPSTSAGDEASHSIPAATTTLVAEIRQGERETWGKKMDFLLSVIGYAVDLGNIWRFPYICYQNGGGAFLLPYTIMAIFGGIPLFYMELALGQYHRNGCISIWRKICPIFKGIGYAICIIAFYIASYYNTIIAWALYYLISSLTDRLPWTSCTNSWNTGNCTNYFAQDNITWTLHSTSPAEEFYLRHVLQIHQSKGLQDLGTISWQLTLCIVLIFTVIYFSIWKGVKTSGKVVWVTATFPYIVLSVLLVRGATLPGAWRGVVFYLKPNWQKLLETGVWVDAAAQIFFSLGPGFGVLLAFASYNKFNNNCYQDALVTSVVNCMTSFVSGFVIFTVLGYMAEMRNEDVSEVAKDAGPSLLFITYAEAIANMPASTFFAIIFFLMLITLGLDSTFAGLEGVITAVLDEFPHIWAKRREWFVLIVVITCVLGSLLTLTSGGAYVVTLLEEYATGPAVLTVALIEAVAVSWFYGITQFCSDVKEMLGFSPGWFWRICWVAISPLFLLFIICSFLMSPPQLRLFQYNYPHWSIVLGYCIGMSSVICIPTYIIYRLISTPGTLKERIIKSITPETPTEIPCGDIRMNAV
Structure (SMILES),Ki [1],Ki [2],Ratio Ki (Rattus norvegicus)
Clc1ccc(COC2(c3ccc(Cl)c(Cl)c3)CNC2)cc1,2.9 nM,3020 nM,1000
CN1CC(OCc2ccc(Cl)cc2)(c2ccccc2)C1,4 nM,3910 nM,980
Clc1ccc(C2(OCc3ccccc3)CNC2)cc1Cl,208 nM,1300 nM,6.3
Clc1ccc(COC2(c3ccc(Cl)c(Cl)c3)CNC2)cc1Cl,4.2 nM,3670 nM,870
c1ccc(COC2(c3ccccc3)CNC2)cc1,1230 nM,4860 nM,4
CN1CC(OCc2ccc(Cl)cc2)(c2ccc(Cl)c(Cl)c2)C1,4.8 nM,2290 nM,630
CN1CC(OCc2ccccc2)(c2ccc(Cl)c(Cl)c2)C1,23 nM,620 nM,27
CN1CC(OCc2ccc(Cl)c(Cl)c2)(c2ccc(Cl)c(Cl)c2)C1,1.3 nM,436 nM,340
CN1CC(OCc2ccc(Cl)cc2)(c2ccc(Cl)cc2)C1,7.8 nM,2030 nM,490
CN1CC(OCc2ccc(Cl)c(Cl)c2)(c2ccccc2)C1,1 nM,–,–
CN1CC(OCc2ccc(Cl)c(Cl)c2)(c2ccc(Cl)cc2)C1,3 nM,976 nM,330
Clc1ccc(C2(OCc3ccccc3)CNC2)cc1,825 nM,3180 nM,3.9
Clc1ccc(COC2(c3ccccc3)CNC2)cc1,2590 nM,3610 nM,1.4
Clc1ccc(COC2(c3ccccc3)CNC2)cc1Cl,7.3 nM,2820 nM,390
Clc1ccc(C2(OCc3ccc(Cl)c(Cl)c3)CNC2)cc1,8.1 nM,3770 nM,470
Clc1ccc(COC2(c3ccc(Cl)cc3)CNC2)cc1,3.5 nM,3830 nM,1100
CN1CC(OCc2ccccc2)(c2ccccc2)C1,73 nM,1730 nM,24
CN1CC(OCc2ccccc2)(c2ccc(Cl)cc2)C1,39 nM,1410 nM,36
